Measured values reported in ChEMBL document CHEMBL1157195, “Synthesis, cytotoxic activity, and SAR analysis of the derivatives of taxchinin A and brevifoliol” (Bioorg Med Chem, 2008).
pIC50: −log10 of the molar value. Active and inactive are the calls of the source. The rule behind the calls is not given here.

Test system: not listed separately
Test: (§1) Cytotoxicity against human A459 cells after 72 hrs by sulforhodamine B assay
Format: cell-based
Conditions: Homo sapiens, A459, 72 h; read-out: IC50
In short: (§2)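 Human non-small lung cancer cells (A459, ATCC), exponentially growing, seeded at 4 × 10^4/mL in 96-well plates and pre-incubated 72 h at 37 °C, 5% CO2. Compounds added at 100, 10, 1 and 0.1 μM; further 72 h exposure. Cells fixed with cold 50% TCA (4 °C, 1 h), stained 30 min with 0.4% SRB in 1% acetic acid, dye solubilized in 10 mM unbuffered Tris; OD read at 570 nm.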

Structure (SMILES)	pIC50
C=C1[C@@H](O[Si](CC)(CC)CC)C[C@H](OC(C)=O)[C@@]2(C)[C@@H](OC(C)=O)[C@H](OC(=O)c3ccccc3)C3=C(C)[C@@H](O[Si](CC)(CC)CC)C[C@@]3(C(C)(C)O)[C@@H](OC(C)=O)[C@H]12	4.06
C=C1C(=O)C[C@H](OC(C)=O)[C@@]2(C)[C@@H](OC(C)=O)[C@H](OC(=O)c3ccccc3)C3=C(C)C(=O)C[C@@]3(C(C)(C)O)[C@@H](OC(C)=O)[C@H]12 [5,13-DIOXOTAXCHININ A]	5.77
C=C1[C@@H](O[Si](CC)(CC)CC)C[C@H](OC(C)=O)[C@]2(C)[C@@H]1C=C1CC(=O)C(C)=C1[C@@H](OC(=O)c1ccccc1)[C@@H]2OC(C)=O	4.76
C=C1[C@@H](O)C[C@H](OC(C)=O)[C@@]2(C)[C@@H](OC(C)=O)[C@H](OC(=O)c3ccccc3)C3=C(C)[C@@H](O[Si](C)(C)C(C)(C)C)C[C@@]3(C(C)(C)O)[C@@H](OC(C)=O)[C@H]12	4.91
C=C1[C@H]2C=C3CC(=O)C(C)=C3[C@@H](OC(=O)c3ccccc3)[C@H](OC(C)=O)[C@]2(C)[C@@H](OC(C)=O)C[C@@H]1O	4.67
C=C1[C@@H](O)C[C@H](OC(C)=O)[C@@]2(C)[C@@H](OC(C)=O)[C@H](OC(=O)c3ccccc3)C3=C(C)[C@@H](O)C[C@@]3(C(C)(C)O)[C@@H](OC(C)=O)[C@H]12 [TAXCHININ A]	4.22
C=C1C(=O)C[C@H](OC(C)=O)[C@@]2(C)[C@@H](OC(C)=O)[C@H](OC(=O)c3ccccc3)C3=C(C)[C@@H](O)C[C@@]3(C(C)(C)O)[C@@H](OC(C)=O)[C@H]12	5.50
C=C1C(=O)C=C[C@]2(C)[C@@H]1C=C1CC(=O)C(C)=C1[C@@H](OC(=O)c1ccccc1)[C@@H]2OC(C)=O	5.55
C=C1[C@H]2C=C3CC(=O)C(C)=C3C(OC(=O)c3ccccc3)=C[C@]2(C)[C@@H](OC(C)=O)C[C@@H]1O	4.09
CC(=O)O[C@H]1CC=C(C=O)[C@H]2C=C3CC(=O)C(C)=C3[C@@H](OC(=O)c3ccccc3)[C@H](OC(C)=O)[C@]12C	4.95
C=C1C(=O)C=C[C@@]2(C)[C@@H](OC(C)=O)[C@H](OC(=O)c3ccccc3)C3=C(C)C(=O)C[C@@]3(C(C)(C)O)[C@@H](OC(C)=O)[C@H]12	5.61
C=C1C(=O)C[C@H](OC(C)=O)[C@@]2(C)[C@@H](OC(C)=O)[C@H](OC(=O)c3ccccc3)C3=C(C)[C@@H](O[Si](C)(C)C(C)(C)C)C[C@@]3(C(C)(C)O)[C@@H](OC(C)=O)[C@H]12	6.32
C=C1[C@H]2C[C@@]34C[C@@H](OC3(C)C)C(C)=C4[C@@H](OC(=O)c3ccccc3)[C@H](OC(C)=O)[C@]2(C)[C@@H](OC(C)=O)C[C@@H]1O	4.33
CC(=O)O[C@H]1CC=C(C=O)[C@H]2C[C@]3(C(C)(C)O)CC(=O)C(C)=C3[C@@H](OC(=O)c3ccccc3)[C@H](OC(C)=O)[C@]12C	4.50
C=C1C(=O)C=C[C@]2(C)[C@@H]1C[C@]1(C(C)(C)O)CC(=O)C(C)=C1[C@@H](OC(=O)c1ccccc1)[C@@H]2OC(C)=O	5.21
CC(=O)O[C@H]1CC=C(C=O)[C@H]2C[C@@]34C[C@@H](OC3(C)C)C(C)=C4[C@@H](OC(=O)c3ccccc3)[C@H](OC(C)=O)[C@]12C	5.21
C=C1C(=O)C[C@H](OC(C)=O)[C@@]2(C)[C@@H](OC(C)=O)[C@H](OC(=O)c3ccccc3)C3=C(C)[C@H]4C[C@]3([C@@H](OC(C)=O)[C@H]12)C(C)(C)O4	6.12
C=C1C(=O)C=C[C@@]2(C)[C@@H](OC(C)=O)[C@H](OC(=O)c3ccccc3)C3=C(C)[C@@H](O)C[C@@]3(C(C)(C)O)[C@@H](OC(C)=O)[C@H]12	5.23
C=C1[C@@H](O)C[C@H](OC(C)=O)[C@@]2(C)[C@@H](OC(C)=O)[C@H](OC(=O)c3ccccc3)C3=C(C)C(=O)C[C@@]3(C(C)(C)O)[C@@H](OC(C)=O)[C@H]12 [13-OXO-TAXCHININ A]	4.04

Same assay, conditions: a459

Structure (SMILES)	IC50
C=C1[C@@H](O[Si](C)(C)C(C)(C)C)C[C@H](OC(C)=O)[C@@]2(C)[C@@H](OC(C)=O)[C@H](OC(=O)c3ccccc3)C3=C(C)[C@@H](O[Si](C)(C)C(C)(C)C)C[C@@]3(C(C)(C)O)[C@@H](OC(C)=O)[C@H]12	Not Active
C=C1[C@@H](O)C[C@H](OC(C)=O)[C@@]2(C)[C@@H](OC(C)=O)[C@H](OC(=O)c3ccccc3)C3=C(C)[C@H]4C[C@]3([C@@H](OC(C)=O)[C@H]12)C(C)(C)O4	Not Active

Test system: A459
Test: as §1
Format: cell-based
Conditions: not given
In short: as §2

Structure (SMILES)	Activity
C=C1[C@H]2C[C@]3(C(C)(C)O)C[C@H](O)C(C)=C3[C@@H](OC(=O)c3ccccc3)[C@H](OC(C)=O)[C@]2(C)[C@@H](OC(C)=O)C[C@@H]1O	inactive
C=C1[C@H]2C[C@]3(C(C)(C)O)CC(=O)C(C)=C3[C@@H](OC(=O)c3ccccc3)[C@H](OC(C)=O)[C@]2(C)[C@@H](OC(C)=O)C[C@@H]1O	inactive
